Measured values published in ChEMBL document CHEMBL4699391, “Conversion of amino acids to aryl/heteroaryl ethanol metabolites using human CYP2D6-expressing live baker''s yeast” (RSC Med Chem, 2020).
The source made the active and inactive calls.

Key:
N2a [1] = experiment: Neuroprotective activity against corticosterone-induced neurotoxicity in mouse N2a cells assessed as increase in cell viability at 5 nM preincubated for 24 hrs followed by corticosterone addition and measured after 24 hrs; assay type: functional, cell-based; details: time 48.0 hrs
[2] = target: BDNF/NT-3 growth factors receptor (Homo sapiens) (UniProt Q16620); experiment: Induction of TrkB activation in human SH-SY5Y cells assessed as increase in ERK1/2 phosphorylation at 5 nM after 4 hrs by Western blot analysis; assay type: cell-based; details: filed as activator
Chain of BDNF/NT-3 growth factors receptor (Homo sapiens) (Q16620 32-822 limits assumed): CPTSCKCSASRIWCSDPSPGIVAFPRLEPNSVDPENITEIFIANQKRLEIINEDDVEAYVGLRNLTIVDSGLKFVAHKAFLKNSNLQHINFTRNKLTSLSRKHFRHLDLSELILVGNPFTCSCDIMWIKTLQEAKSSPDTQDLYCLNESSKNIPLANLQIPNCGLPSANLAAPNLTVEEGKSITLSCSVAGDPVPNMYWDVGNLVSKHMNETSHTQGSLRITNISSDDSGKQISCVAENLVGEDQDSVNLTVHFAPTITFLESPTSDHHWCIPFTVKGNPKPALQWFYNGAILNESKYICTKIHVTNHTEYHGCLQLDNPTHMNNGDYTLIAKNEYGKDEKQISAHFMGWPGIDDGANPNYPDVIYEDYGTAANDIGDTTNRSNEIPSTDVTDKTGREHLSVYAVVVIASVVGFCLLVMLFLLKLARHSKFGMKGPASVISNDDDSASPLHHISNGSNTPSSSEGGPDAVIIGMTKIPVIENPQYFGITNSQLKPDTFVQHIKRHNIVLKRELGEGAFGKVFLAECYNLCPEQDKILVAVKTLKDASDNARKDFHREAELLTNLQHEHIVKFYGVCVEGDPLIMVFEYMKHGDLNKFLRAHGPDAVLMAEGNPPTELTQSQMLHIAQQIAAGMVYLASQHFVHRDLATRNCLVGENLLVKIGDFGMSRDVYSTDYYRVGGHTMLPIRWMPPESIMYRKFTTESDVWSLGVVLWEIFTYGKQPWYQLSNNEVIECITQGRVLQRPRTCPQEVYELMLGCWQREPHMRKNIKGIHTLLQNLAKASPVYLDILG

[3] = target: BDNF/NT-3 growth factors receptor (Homo sapiens) (UniProt Q16620); experiment: Induction of TrkB activation in human SH-SY5Y cells assessed as increase in Akt phosphorylation at 5 nM after 4 hrs by Western blot analysis; assay type: cell-based; details: filed as activator
[4] = target: BDNF/NT-3 growth factors receptor (Homo sapiens) (UniProt Q16620); experiment: Induction of TrkB activation in human SH-SY5Y cells assessed as increase in phosphorylated TrkB level at 5 nM after 4 hrs by Western blot analysis; assay type: cell-based; details: filed as activator
SH-SY5Y [5] = experiment: Neuroprotective activity against corticosterone-induced neurotoxicity in human SH-SY5Y cells assessed as induction of BDNF neurotropic response at 5 nM preincubated for 2 hrs followed by corticosterone addition and measured after 4 hrs by ELISA; assay type: functional, cell-based; details: time 6.0 hrs
[6] = target: BDNF/NT-3 growth factors receptor (Homo sapiens) (UniProt Q16620); experiment: Induction of TrkB activation in human SH-SY5Y cells assessed as increase in phosphorylated TrkB level at 10 uM after 4 hrs by Western blot analysis; assay type: cell-based; details: filed as activator
N2a [7] = experiment: Neuroprotective activity against corticosterone-induced neurotoxicity in mouse N2a cells assessed as increase in cell viability at 10 uM preincubated for 24 hrs followed by corticosterone addition and measured after 24 hrs; assay type: functional, cell-based; details: time 48.0 hrs
In short: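 Mouse neuroblastoma N2a cells were pretreated with test compound for 24 hrs. They were then co-treated with the neurotoxin, printed as cortisone, at 400 μM for a further 24 hrs before neuroprotection was assessed. P value thresholds were ≤0.05, <0.01 and 0.001.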

SH-SY5Y [8] = experiment: Neuroprotective activity against corticosterone-induced neurotoxicity in human SH-SY5Y cells assessed as induction of BDNF neurotropic response at 10 uM preincubated for 2 hrs followed by corticosterone addition and measured after 4 hrs by ELISA; assay type: functional, cell-based; details: time 6.0 hrs
[9] = target: BDNF/NT-3 growth factors receptor (Homo sapiens) (UniProt Q16620); experiment: Induction of TrkB activation in human SH-SY5Y cells assessed as increase in ERK1/2 phosphorylation at 10 uM after 4 hrs by Western blot analysis; assay type: cell-based; details: filed as activator
[10] = target: BDNF/NT-3 growth factors receptor (Homo sapiens) (UniProt Q16620); experiment: Induction of TrkB activation in human SH-SY5Y cells assessed as increase in Akt phosphorylation at 10 uM after 4 hrs by Western blot analysis; assay type: cell-based; details: filed as activator

Row | Activity [2] | Activity [3] | Activity [4] | Activity [6] | Activity [9] | Activity [10] | SMILES | Activity (N2a [1]) | Activity (SH-SY5Y [5]) | Activity (N2a [7]) | Activity (SH-SY5Y [8])
1 | Active | Active | Active | – | – | – | O=c1cc(-c2ccccc2)oc2c(O)c(O)ccc12 | Active | Active | – | –
2 | – | – | – | Active | Active | Active | OCCc1ccc(O)cc1 | – | – | Active | Active
3 | – | – | – | Active | Active | Active | OCCc1c[nH]c2ccccc12 | – | – | Active | Active
